Test results as given in ChEMBL document CHEMBL1124262, “Cardiotonic agents. Synthesis and inotropic activity of a series of isoquinolin-3-ol derivatives” (J Med Chem, 1988).

Tests used:
Canis familiaris [1] = test: Change in left ventricular pressure of anaesthetized, open chest dogs following 0.875 mg/kg i.v. administration.; assay type: functional, Canis lupus familiaris, Heart left ventricle; settings: route intravenous
Outline: (§1)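 Anesthetized open-chest dogs, one drug per animal. Compound is in DMF diluted to 10% in saline, or given as the HCl salt in saline. It is infused into the femoral vein by pump at 0.58-2.2 mL/min in 3-4 stepwise cumulative doses, each over 5 min after the prior peak. Readings are CF by right-ventricle strain gauge, dP/dtmax by Millar LV catheter, HR by cardiotachometer and MAP from femoral artery, as % change from predrug control.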

Canis familiaris [2] = test: Change in heart rate of anaesthetized, open chest dogs following 0.875 mg/kg i.v. administration.; assay type: functional, Canis lupus familiaris; settings: route intravenous; outline: as §1
Canis familiaris [3] = test: Change in heart contractile force of anaesthetized, open chest dogs following 0.875 mg/kg i.v. administration.; assay type: functional, Canis lupus familiaris; settings: route intravenous; outline: as §1
Canis familiaris [4] = test: Percent change in mean arterial blood pressure (MAP) in anesthetized open chest dogs iv administration at 0.8750 mg/kg; assay type: functional, Canis lupus familiaris; settings: dose 0.875 mg/kg; outline: as §1
Canis familiaris [5] = test: Percent change in mean arterial blood pressure (MAP) in anesthetized open chest dogs iv administration at 0.875 mg/kg; assay type: functional, Canis lupus familiaris; outline: as §1
Canis familiaris [6] = test: Percent change in mean arterial blood pressure (MAP) in anesthetized open chest dogs iv administration at 1.875 mg/kg; assay type: functional, Canis lupus familiaris; outline: as §1
Canis familiaris [7] = test: Percent change in left ventricular pressure (dP/dtmax) in anesthetized dog after iv administration at 1.875 mg/kg; assay type: functional, Canis lupus familiaris, Heart left ventricle; outline: as §1
Canis familiaris [8] = test: Percent change in heart rate (HR) in anesthetized open chest dogs after a iv dose of 1.875 mg/kg; assay type: functional, Canis lupus familiaris; outline: as §1
Canis familiaris [9] = test: Percent increase in contractile force (CF) in anesthetized open-chest dogs iv administration of 1.875 mg/kg; assay type: functional, Canis lupus familiaris
Outline: (§2)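 Anesthetized open-chest dogs. After a right thoracotomy, contractile force was recorded by a Walton Brodie strain gauge sutured to the right ventricle at 100 g baseline tension. Compound was given iv by infusion pump into a femoral vein, one drug per animal, in three to four stepwise increasing doses. Each dose ran over 5 min, starting once the previous dose's effect peaked. Values are % increase over predrug control vs cumulative mg/kg dose.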

Canis familiaris [10] = test: Percent change in left ventricular pressure (dP/dtmax) in anesthetized dog after iv administration at 1.75 mg/kg; assay type: functional, Canis lupus familiaris, Heart left ventricle; outline: as §1
Canis familiaris [11] = test: Percent increase in contractile force (CF) in anesthetized open-chest dogs iv administration of 1.75 mg/kg; assay type: functional, Canis lupus familiaris; outline: as §2
Canis familiaris [12] = test: Percent change in mean arterial blood pressure (MAP) in anesthetized open chest dogs iv administration at 1.75 mg/kg; assay type: functional, Canis lupus familiaris; outline: as §1
Canis familiaris [13] = test: Percent change in heart rate (HR) in anesthetized open chest dogs after a iv dose of 1.75 mg/kg; assay type: functional, Canis lupus familiaris; outline: as §1
Phosphodiesterase 3 = Phosphodiesterase 3 (Homo sapiens, UniProt Q14432+Q13370); test: Inhibition of phosphodiesterase fraction III in anesthetized open chest dogs; assay type: functional, Canis lupus familiaris; settings: target entry is the homologue from another species
Outline: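 Enzyme is dog heart PDE-III, the third DEAE-cellulose fraction eluted at 800 mM sodium acetate. Compounds are tested at 0.01–1000 μM with 0.25 μM cAMP containing [³H]cAMP, in 0.05 M Tris-HCl pH 7.4 with 5 mM MgCl2. The reaction is stopped by heat, then snake venom converts product to adenosine. [³H]adenosine is counted by scintillation after Dowex separation. IC50 comes from ≥2 determinations, each in duplicate.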

Canis familiaris [14] = test: 50% increase in contractile force in one to three anesthetized dogs administered intravenously; assay type: functional; settings: Canis lupus familiaris, iv
Outline: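 Anesthetized dogs (one to three). Compound is infused iv in three to four stepwise increasing doses, each over 5 min once the previous effect has peaked. Contractile force is recorded with a Walton Brodie strain gauge on the right ventricle. The dose (μg/kg) giving a 50% rise over control CF is read from the dose-response curve, graphically (n < 3) or by linear regression (n ≥ 3).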

Canis familiaris [15] = test: Percent change in mean arterial blood pressure (MAP) in anesthetized open chest dogs iv administration at 0.3750 mg/kg; assay type: functional, Canis lupus familiaris; settings: dose 0.375 mg/kg; outline: as §1
Canis familiaris [16] = test: Percent change in heart rate (HR) in anesthetized open chest dogs after a iv dose of 0.375 mg/kg; assay type: functional, Canis lupus familiaris; outline: as §1
Canis familiaris [17] = test: Percent increase in contractile force (CF) in anesthetized open-chest dogs iv administration of 0.375 mg/kg; assay type: functional, Canis lupus familiaris; outline: as §2
Canis familiaris [18] = test: Percent change in left ventricular pressure (dP/dtmax) in anesthetized dog after iv administration at 0.375 mg/kg; assay type: functional, Canis lupus familiaris, Heart left ventricle; outline: as §1

| Structure (SMILES) | Increase (Canis familiaris [1]) [%] | Change (Canis familiaris [2]) [%] | Increase (Canis familiaris [3]) [%] | Change (Canis familiaris [6]) [%] | Increase (Canis familiaris [7]) [%] | Change (Canis familiaris [8]) [%] | Increase (Canis familiaris [9]) [%] | further results |
| --- | --- | --- | --- | --- | --- | --- | --- | --- |
| COC(=O)CCc1c(O)ncc2cc(OC)c(OC)cc12 | 24 | 7 | 53 |  |  |  |  | Change (Canis familiaris [4]): -4% |
| COc1ccc2cc(O)nc(C)c2c1OC | 51 | 10 | 62 |  |  |  |  | Change (Canis familiaris [5]): -6% |
| COc1ccc2cc(O)nc(C)c2c1 | 87 | 19 | 114 |  |  |  |  | Change (Canis familiaris [4]): -18% |
| COC(=O)c1c(O)nc(C)c2cc(OC)c(OC)cc12 |  |  |  | -3 | 19 | 6 | 39 |  |
| Cc1nc(O)c(Cl)c2cc3c(cc12)OCO3 |  |  |  | -22 | 51 | 28 | 88 |  |
| COC(=O)CCc1c(O)ncc2cc3c(cc12)OCO3 |  |  |  | 0 | 28 | 6 | 26 |  |
| COc1cc2cc(O)nc(C)c2cc1OC |  |  |  |  |  |  |  | Increase (Canis familiaris [10]): 55%; Increase (Canis familiaris [11]): 100%; Change (Canis familiaris [12]): -32%; Change (Canis familiaris [13]): 25% |
| CNC(=O)CCc1c(O)nc(C)c2cc(OC)c(OC)cc12 | 40 |  |  | -5 |  | 7 | 62 |  |
| CCOc1cc2cnc(O)cc2cc1OC |  |  |  | 0 | 32 | 7 | 34 |  |
| CNC(=O)c1c(O)nc(C)c2cc(OC)c(OC)cc12 |  |  |  | 4 | 17 | 0 | 2 |  |
| CCOc1cc2cc(O)nc(C)c2cc1OCC | 42 | 15 | 84 |  |  |  |  | Change (Canis familiaris [4]): -11% |
| COC(=O)CCc1c(O)nc(C)c2cc3c(cc12)OCO3 | 118 | 38 | 131 |  |  |  |  | Change (Canis familiaris [4]): -21% |
| COc1cc2c(C)nc(O)c(CCC(=O)OC(C)C)c2cc1OC |  |  |  | -6 | 15 | 3 | 22 |  |
| COC(=O)CCc1c(O)nc(C)c2c(OC)c(OC)c(OC)cc12 | 20 | 8 | 22 |  |  |  |  | Change (Canis familiaris [4]): -4% |
| COc1cc2c(C)nc(O)c(CCC(=O)O)c2cc1OC |  |  |  | -3 | 42 | 5 | 75 |  |
| COc1cc2c(C)nc(O)c(C3CCCC3)c2cc1OC |  |  |  | 3 | 22 | 5 | 46 | IC50 (Phosphodiesterase 3): 128 µM; ED50 (Canis familiaris [14]): 1.88 mg/kg |
| COC(=O)CCc1c(O)nc(C(C)C)c2cc(OC)c(OC)cc12 |  |  |  | 3 | 17 | 7 | 15 |  |
| COc1ccc2[nH]c(=O)nc(C)c2c1OC [BEMARINONE] |  |  |  |  |  |  |  | Change (Canis familiaris [15]): -6%; Change (Canis familiaris [16]): 11%; Increase (Canis familiaris [17]): 71%; Increase (Canis familiaris [18]): 30% |
